Assay results reported in PMC6361726 (Bioorganic & medicinal chemistry, 2018).

Key:
HK853 [1] = test: Fluorescence polarization; assay type: binding, Thermotoga maritima
p38 MAP kinase = settings: read-out: inhibition of p38 MAP kinase; quantity type not given; cited from earlier work
VicK = VicK (Streptococcus pneumoniae, UniProt Q8DPL8); test: ATP[γ-33P] enzymatic activity inhibition assay; assay type: biochemical; settings: at non-aggregating concentrations
Procedure, shortened: (§1)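 Secondary assay run in a coupled competition-aggregation format on two histidine kinases: HK853 from Thermotoga maritima and VicK from Streptococcus pneumoniae. Enzymatic activity is followed using ATP[γ-33P], and the degree of inhibition by the test compound is measured.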

Pseudomonas aeruginosa = test: Cell viability by optical density and resazurin indicator dye; assay type: cell-based; settings: compared to a DMSO control, one replicate
[2] = system: Methicillin-sensitive Staphylococcus aureus; test: as above; assay type: cell-based; settings: compared to a DMSO control, one replicate
S. aureus = test: Biofilm formation, crystal violet staining assay; assay type: cell-based, Staphylococcus aureus; settings: compared to a DMSO control, one replicate
P. aeruginosa = test: Biofilm formation, crystal violet staining assay; assay type: cell-based, Pseudomonas aeruginosa; settings: compared to a DMSO control, one replicate
HK853 [3] = test: ATP[γ-33P] enzymatic activity inhibition assay; assay type: biochemical, Thermotoga maritima; settings: at non-aggregating concentrations
Procedure, shortened: as §1

protein kinase D = settings: cited from earlier work

VicK, sequence (Q8DPL8 whole entry): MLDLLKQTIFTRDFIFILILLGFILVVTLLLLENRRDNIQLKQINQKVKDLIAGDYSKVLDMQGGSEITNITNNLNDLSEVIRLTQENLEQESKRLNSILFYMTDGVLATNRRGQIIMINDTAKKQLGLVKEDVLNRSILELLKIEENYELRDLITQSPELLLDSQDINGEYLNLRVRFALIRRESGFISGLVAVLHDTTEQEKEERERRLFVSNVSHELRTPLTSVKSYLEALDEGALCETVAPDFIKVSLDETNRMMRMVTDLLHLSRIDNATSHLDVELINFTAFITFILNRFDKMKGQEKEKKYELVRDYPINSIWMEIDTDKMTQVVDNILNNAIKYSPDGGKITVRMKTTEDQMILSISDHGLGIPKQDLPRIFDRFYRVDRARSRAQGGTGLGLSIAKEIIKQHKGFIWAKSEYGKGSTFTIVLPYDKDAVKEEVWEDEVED

Row | SMILES | activity in the HTS (FP screen) for HK inhibition (HK853 [1]; related library compounds that were not leads) | displacement of ADP-BODIPY from the HK ATP-binding domain (HK853 [1]) | IC50 (p38 MAP kinase) [nM] | inhibition of VicK activity (VicK) | effect on cell viability (Pseudomonas aeruginosa) | effect on cell viability [2] | effect on biofilm production (S. aureus) | effect on biofilm production (P. aeruginosa) | inhibition of HK activity (HK853 [3]) | inhibition of protein kinase D (protein kinase D)
1 | Fc1ccc(-c2c(-c3ccncc3)[nH]c3cccnc23)cc1 [RO1153853–000] | inactive | – | – | – | – | – | – | – | – | –
2 | Fc1ccc(-c2c(-c3ccncc3)[nH]c3nccnc23)cc1 [compound 32] | – | displace ADP-BODIPY | 53 | inhibit | did not cause a significant decrease in cell viability | did not cause a significant decrease in cell viability | little effect | little effect | inhibit | potent inhibitor
